In brackets after ≈: the same amount, converted by molar mass.

One data set has as its system Candida albicans. Put plainly: microbe, parasite or virus in culture. The data set is classed as functional, organism-based. Particulars: ATCC 90028, 24 h.
With `C/C=C/c1ccc(OCc2cn(Cc3ccccc3)nn2)c(OC)c1`, the 50% inhibitory concentration (IC50) is 481 µg/mL (≈ 1430 µM).

As for `COc1cc(C=O)ccc1O` [VANILLIN], the half-maximal inhibitory concentration (IC50) was found to be 321 µg/mL (≈ 2110 µM).

As to `CC(C)c1ccc(OCc2cn(Cc3ccccc3)nn2)cc1`, half-maximal inhibition (IC50) required 550 µg/mL (≈ 1790 µM).

Consider `c1ccc(Cn2cc(COc3cccc4cccnc34)nn2)cc1`, for which the half-inhibitory concentration (IC50) is 0.044 µg/mL (≈ 0.139 µM) and the MIC turned out to be 15.6 µg/mL (≈ 49.4 µM).

As to `COc1ccccc1O` [GUAIACOL], half-maximal inhibition (IC50) required 179 µg/mL (≈ 1440 µM).

Regarding `C=CCc1ccc(OCc2cn(Cc3ccccc3)nn2)c(OC)c1`, half-maximal inhibition (IC50) required 1090 µg/mL (≈ 3260 µM).

`C=CCc1ccc(O)c(OC)c1` [EUGENOL] yielded an IC50 of 237 µg/mL (≈ 1440 µM).

On to `COc1cc(/C=C/C(=O)O)ccc1OCc1cn(Cc2ccccc2)nn1`, for which the IC50 came out at 891 µg/mL (≈ 2440 µM).

The compound `CC(C)c1ccc(O)cc1` had an IC50 of 182 µg/mL (≈ 1330 µM).

A further data set deals with Candida albicans. Briefly: microbe, parasite or virus in culture. The data set is classed as functional. The following applies: ATCC 90028, 48 h.
`COc1cc(C=O)ccc1O` [VANILLIN] had an MFC of over 1000 µg/mL.

As to `CC(C)c1ccc(OCc2cn(Cc3ccccc3)nn2)cc1`, the MFC is 1000 µg/mL (≈ 3250 µM).

`c1ccc(Cn2cc(COc3cccc4cccnc34)nn2)cc1` came in with an MFC of 62.5 µg/mL (≈ 198 µM).

In turn, `COc1ccccc1O` [GUAIACOL] came in with an MFC of over 1000 µg/mL.

Regarding `C=CCc1ccc(OCc2cn(Cc3ccccc3)nn2)c(OC)c1`, the MFC was over 1000 µg/mL.

On to `C=CCc1ccc(O)c(OC)c1` [EUGENOL], for which the MFC was over 1000 µg/mL.

With `COc1cc(/C=C/C(=O)O)ccc1OCc1cn(Cc2ccccc2)nn1`, the MFC is over 1000 µg/mL.

Take `CC(C)c1ccc(O)cc1`: the MFC came to 500 µg/mL (≈ 3670 µM).

The next data set concerns Nakaseomyces glabratus. Briefly: microbe, parasite or virus in culture. The data set is classed as functional, organism-based. Particulars: ATCC 90030, 24 h.
For the compound `C/C=C/c1ccc(OCc2cn(Cc3ccccc3)nn2)c(OC)c1`, it took 293 µg/mL (≈ 873 µM) to reach half-maximal inhibition (IC50).

Take `COc1cc(C=O)ccc1O` [VANILLIN]: the IC50 came out at 483 µg/mL (≈ 3170 µM).

As for `CC(C)c1ccc(OCc2cn(Cc3ccccc3)nn2)cc1`, the IC50 worked out at 1060 µg/mL (≈ 3460 µM).

On to `c1ccc(Cn2cc(COc3cccc4cccnc34)nn2)cc1`, for which half-maximal inhibition (IC50) was put at 12 µg/mL (≈ 38 µM) and the MIC was 31.2 µg/mL (≈ 98.8 µM).

The compound `COc1ccccc1O` [GUAIACOL] registered an IC50 of 336 µg/mL (≈ 2700 µM).

`C=CCc1ccc(OCc2cn(Cc3ccccc3)nn2)c(OC)c1` displayed an IC50 of 847 µg/mL (≈ 2530 µM).

With `C=CCc1ccc(O)c(OC)c1` [EUGENOL], 216 µg/mL (≈ 1310 µM) corresponded to half-maximal inhibition (IC50).

Compound `COc1cc(/C=C/C(=O)O)ccc1OCc1cn(Cc2ccccc2)nn1` showed an IC50 of 416 µg/mL (≈ 1140 µM).

Turning to `CC(C)c1ccc(O)cc1`, the concentration for half-maximal inhibition (IC50) was 153 µg/mL (≈ 1130 µM).

The next data set has as its system Nakaseomyces glabratus. Put plainly: microbe, parasite or virus in culture. The data set is classed as functional. The following applies: ATCC 90030, 48 h.
`C/C=C/c1ccc(OCc2cn(Cc3ccccc3)nn2)c(OC)c1` yielded an MFC of over 1000 µg/mL.

On to `COc1cc(C=O)ccc1O` [VANILLIN], for which the MFC is over 1000 µg/mL.

Regarding `CC(C)c1ccc(OCc2cn(Cc3ccccc3)nn2)cc1`, the MFC was 1000 µg/mL (≈ 3250 µM).

In the case of `c1ccc(Cn2cc(COc3cccc4cccnc34)nn2)cc1`, the MFC amounted to 125 µg/mL (≈ 395 µM).

`COc1ccccc1O` [GUAIACOL] displayed an MFC of over 1000 µg/mL.

Compound `C=CCc1ccc(OCc2cn(Cc3ccccc3)nn2)c(OC)c1` registered an MFC of over 1000 µg/mL.

For `C=CCc1ccc(O)c(OC)c1` [EUGENOL], the MFC was over 1000 µg/mL.

Take `COc1cc(/C=C/C(=O)O)ccc1OCc1cn(Cc2ccccc2)nn1`: the MFC was over 1000 µg/mL.

In turn, `CC(C)c1ccc(O)cc1` came in with an MFC of over 1000 µg/mL.

The subject of another data set is Candida tropicalis. Put plainly: Anticandidal activity against Candida tropicalis ATCC 750 incubated at 37 degC for 24 hrs by broth dilution method. The data set is classed as functional, organism-based. The following applies: ATCC 750, 24 h. On the technique in general: In broth dilution the organism is exposed to a series of concentrations in liquid medium.
`C/C=C/c1ccc(OCc2cn(Cc3ccccc3)nn2)c(OC)c1` had an IC50 of 154 µg/mL (≈ 459 µM).

For the compound `COc1cc(C=O)ccc1O` [VANILLIN], the midpoint of inhibition, the IC50, lay at 123 µg/mL (≈ 811 µM).

`CC(C)c1ccc(OCc2cn(Cc3ccccc3)nn2)cc1`: half-maximal inhibition (IC50) was put at 493 µg/mL (≈ 1600 µM).

`c1ccc(Cn2cc(COc3cccc4cccnc34)nn2)cc1` gave an IC50 of 3.6 µg/mL (≈ 11.4 µM) and an MIC of 15.6 µg/mL (≈ 49.4 µM).

`COc1ccccc1O` [GUAIACOL] had an IC50 of 201 µg/mL (≈ 1620 µM).

The compound `C=CCc1ccc(OCc2cn(Cc3ccccc3)nn2)c(OC)c1` had an IC50 of 734 µg/mL (≈ 2190 µM).

For `C=CCc1ccc(O)c(OC)c1` [EUGENOL], the 50% inhibitory concentration (IC50) amounted to 92.7 µg/mL (≈ 564 µM).

On to `COc1cc(/C=C/C(=O)O)ccc1OCc1cn(Cc2ccccc2)nn1`, for which the IC50 is 105 µg/mL (≈ 288 µM).

On to `CC(C)c1ccc(O)cc1`, for which half-maximal inhibition (IC50) required 69.5 µg/mL (≈ 510 µM).

The test system of a further data set is Candida tropicalis. Put plainly: Fungicidal activity against Candida tropicalis ATCC 750 incubated at 37 degC for 48 hrs by broth dilution method. The data set is classed as functional. Particulars: ATCC 750, 48 h.
Regarding `C/C=C/c1ccc(OCc2cn(Cc3ccccc3)nn2)c(OC)c1`, the MFC is over 1000 µg/mL.

Compound `COc1cc(C=O)ccc1O` [VANILLIN] displayed an MFC of over 1000 µg/mL.

In turn, `CC(C)c1ccc(OCc2cn(Cc3ccccc3)nn2)cc1` had an MFC of 1000 µg/mL (≈ 3250 µM).

Take `c1ccc(Cn2cc(COc3cccc4cccnc34)nn2)cc1`: the MFC came out at 62.5 µg/mL (≈ 198 µM).

`COc1ccccc1O` [GUAIACOL]: the MFC is over 1000 µg/mL.

Consider `C=CCc1ccc(O)c(OC)c1` [EUGENOL], for which the MFC was over 1000 µg/mL.

Compound `COc1cc(/C=C/C(=O)O)ccc1OCc1cn(Cc2ccccc2)nn1` gave an MFC of over 1000 µg/mL.

The compound `CC(C)c1ccc(O)cc1` gave an MFC of over 1000 µg/mL.

For the next data set, the system named is Vero. Briefly: Cytotoxicity against African green monkey Vero cells assessed as reduction in cell viability up to 10 ug/ml after 48 hrs by neutral red assay. The data set is classed as cell-based. Particulars: chlorocebus sabaeus.
Take `C/C=C/c1ccc(OCc2cn(Cc3ccccc3)nn2)c(OC)c1`: the Activity result is “Non-toxic”.

On to `CC(C)c1ccc(OCc2cn(Cc3ccccc3)nn2)cc1`, for which the Activity entry is listed as “Non-toxic”.

Regarding `c1ccc(Cn2cc(COc3cccc4cccnc34)nn2)cc1`, the Activity entry is given as “Non-toxic”.

On to `C=CCc1ccc(OCc2cn(Cc3ccccc3)nn2)c(OC)c1`, for which the Activity result is given as “Non-toxic”.

In the case of `COc1cc(/C=C/C(=O)O)ccc1OCc1cn(Cc2ccccc2)nn1`, the Activity result is reported as “Non-toxic”.

In another data set the test system is Candida albicans. Put plainly: Anticandidal activity against Candida albicans ATCC 90028 incubated at 37 degC for 24 hrs in presence of fluconazole by broth micro dilution method. Particulars: ATCC 90028, 24 h. The data set is classed as functional.
Turning to `c1ccc(Cn2cc(COc3cccc4cccnc34)nn2)cc1`, the MIC was 7.81 µg/mL.

For a further data set, the system named is Nakaseomyces glabratus. Put plainly: Anticandidal activity against Candida glabrata ATCC 90030 incubated at 37 degC for 24 hrs in presence of fluconazole by broth micro dilution method. The data set is classed as functional. Particulars: ATCC 90030, 24 h.
As for `c1ccc(Cn2cc(COc3cccc4cccnc34)nn2)cc1`, the MIC is 7.81 µg/mL.

Another data set deals with Candida tropicalis. Put plainly: Anticandidal activity against Candida tropicalis ATCC 750 incubated at 37 degC for 24 hrs in presence of fluconazole by broth micro dilution method. The data set is classed as functional. Particulars: ATCC 750, 24 h.
As to `c1ccc(Cn2cc(COc3cccc4cccnc34)nn2)cc1`, the MIC amounted to 7.81 µg/mL.

The next data set relates to Candida albicans. Briefly: Anticandidal activity against Candida albicans ATCC 90028 assessed as fractional inhibitory concentration incubated at 37 degC for 24 hrs in presence of fluconazole by broth micro dilution method. The data set is classed as functional.
Settings: not given
In the case of `c1ccc(Cn2cc(COc3cccc4cccnc34)nn2)cc1`, the “fractional inhibitory concentration index (FICI)” value was 0.74.

Another data set relates to Nakaseomyces glabratus. Briefly: Anticandidal activity against Candida glabrata ATCC 90030 assessed as fractional inhibitory concentration incubated at 37 degC for 24 hrs in presence of fluconazole by broth micro dilution method. The data set is classed as functional.
Settings: not given
Take `c1ccc(Cn2cc(COc3cccc4cccnc34)nn2)cc1`: the “fractional inhibitory concentration index (FICI)” value was 0.48.

The subject of a further data set is Candida tropicalis. Briefly: Anticandidal activity against Candida tropicalis ATCC 750 assessed as fractional inhibitory concentration incubated at 37 degC for 24 hrs in presence of fluconazole by broth micro dilution method. The data set is classed as functional.
Settings: not given
Consider `c1ccc(Cn2cc(COc3cccc4cccnc34)nn2)cc1`, for which the “fractional inhibitory concentration index (FICI)” value is 0.74.

Tested on in a further data set: not listed separately
Briefly: Toxicity in human RBC assessed as induction of hemolysis at 500 ug/ml incubated for 1 hr by spectrophotometry. The data set is classed as cell-based, Erythrocyte. Particulars: red blood cells (RBC), read-out: Activity. In a few lines: (§1)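 Human erythrocyte suspension in PBS, 100 µL added in triplicate to 100 µL compound dilution series in the same buffer, 1 h at 37 °C. Tubes centrifuged 10 min at 2000 rpm and 20 °C, and supernatant A450 measured. Percent hemolysis taken relative to buffer (0%) and 1% Triton X-100 (100%).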
As for `COc1cc(C=O)ccc1O` [VANILLIN], the hemolysis at 1 h, 500 ug/ml turned out to be 5.45%.

Consider `c1ccc(Cn2cc(COc3cccc4cccnc34)nn2)cc1`, for which the hemolysis at 1 h, 500 ug/ml was 4.76%.

Tested on in the next data set: not listed separately
Put plainly: Toxicity in human RBC assessed as induction of hemolysis at anticandidal IC50 level incubated for 1 hr by spectrophotometry. The following applies: red blood cells (RBC), read-out: Activity. The data set is classed as cell-based, Erythrocyte. In a few lines: as §1
As for `COc1cc(C=O)ccc1O` [VANILLIN], the hemolysis at 1 h is under 5%.

Turning to `c1ccc(Cn2cc(COc3cccc4cccnc34)nn2)cc1`, the hemolysis at 1 h was under 5%.

As usually defined, the IC50 is the point on the concentration scale where inhibition reaches its midpoint.

(Values after ChEMBL document CHEMBL3407499, “Synthesis, QSAR and anticandidal evaluation of 1,2,3-triazoles derived from naturally bioactive scaffolds” (Eur J Med Chem, 2015).)
